Results published in ChEMBL document CHEMBL3600364, “Modification of N-(6-(2-methoxy-3-(4-fluorophenylsulfonamido)pyridin-5-yl)-[1,2,4]triazolo[1,5-a]pyridin-2-yl)acetamide as PI3Ks inhibitor by replacement of the acetamide group with alkylurea” (Bioorg Med Chem, 2015).

What was measured:
[1] = test system: A549; assay: Cytotoxicity against human A549 cells after 72 hrs by MTT assay; type: functional, cell-based; conditions: A549, 72 h
Summary of the method: (§1)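 Cells (1500–4000/well) were plated for 24 h, then exposed to serial concentrations for 72 h at 1% DMSO final. MTT was added for 4 h, formazan dissolved in DMSO, and OD read at 490 nm. IC50 (μM) came from three experiments run in triplicate.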

[2] = test system: U-87 MG; assay: Cytotoxicity against human U87MG cells after 72 hrs by MTT assay; type: functional, cell-based, U-87MG ATCC; summary of the method: as §1
[3] = test system: HCT-116; assay: Cytotoxicity against human HCT116 cells after 72 hrs by MTT assay; type: functional, cell-based; conditions: HCT-116, 72 h; summary of the method: as §1
[4] = test system: MCF7; assay: Cytotoxicity against human MCF7 cells after 72 hrs by MTT assay; type: functional, cell-based; conditions: MCF7, 72 h; summary of the method: as §1
[5] = test system: Mus musculus; assay: Toxicity in mouse S180 cells xenografted in mouse assessed as change in body weight at 5 to 30 mg/kg, po qd for 8 days; type: organism-based, CCRF S-180; conditions: in vivo, 192 h
Summary of the method: (§2)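 Mice (20.3 ± 1.6 g) were given 3×10^6 S180 cells subcutaneously in the flank and randomized the next day into groups of 8. Dosing was oral, once daily for 8 days, in NMP/PEG400/H₂O (1:6:3), with a solvent-only group as control. Body weight was recorded daily. On day 9, tumors were excised and weighed, and tumor-weight inhibitory ratio was calculated.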

[6] = target: T1, Phosphatidylinositol 4,5-bisphosphate 3-kinase catalytic subunit delta isoform (Homo sapiens, UniProt O00329); assay: Inhibition of PI3Kdelta (unknown origin) assessed as reduction of ATP level after 40 mins by luciferase based luminescence assay
T1 sequence (O00329 whole entry): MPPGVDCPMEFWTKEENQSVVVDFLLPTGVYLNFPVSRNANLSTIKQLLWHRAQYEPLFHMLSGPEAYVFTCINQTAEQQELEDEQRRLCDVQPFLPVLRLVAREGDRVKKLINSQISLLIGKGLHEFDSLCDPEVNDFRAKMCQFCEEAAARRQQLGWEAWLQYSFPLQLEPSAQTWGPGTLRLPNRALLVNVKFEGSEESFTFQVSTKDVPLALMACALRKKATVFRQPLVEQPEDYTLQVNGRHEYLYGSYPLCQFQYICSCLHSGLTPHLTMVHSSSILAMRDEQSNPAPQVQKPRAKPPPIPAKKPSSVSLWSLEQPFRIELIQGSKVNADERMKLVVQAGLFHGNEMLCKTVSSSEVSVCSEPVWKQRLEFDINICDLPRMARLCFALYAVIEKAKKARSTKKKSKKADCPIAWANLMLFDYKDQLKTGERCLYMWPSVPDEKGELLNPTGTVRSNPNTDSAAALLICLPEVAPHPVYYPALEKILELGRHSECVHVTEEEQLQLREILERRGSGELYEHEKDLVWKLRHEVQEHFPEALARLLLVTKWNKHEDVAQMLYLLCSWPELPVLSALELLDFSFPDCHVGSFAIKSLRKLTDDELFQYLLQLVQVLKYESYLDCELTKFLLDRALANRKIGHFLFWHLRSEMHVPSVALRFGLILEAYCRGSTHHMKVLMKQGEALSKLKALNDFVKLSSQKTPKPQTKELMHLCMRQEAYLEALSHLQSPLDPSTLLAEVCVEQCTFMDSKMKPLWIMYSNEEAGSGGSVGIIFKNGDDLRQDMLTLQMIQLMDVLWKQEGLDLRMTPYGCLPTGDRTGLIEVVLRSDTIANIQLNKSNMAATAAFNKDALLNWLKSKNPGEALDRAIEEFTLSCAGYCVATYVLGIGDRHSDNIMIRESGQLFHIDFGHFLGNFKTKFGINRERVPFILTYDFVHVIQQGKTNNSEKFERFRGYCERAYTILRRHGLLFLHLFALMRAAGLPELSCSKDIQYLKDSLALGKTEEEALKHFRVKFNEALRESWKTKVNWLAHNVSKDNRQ
Summary of the method: (§3)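 Each enzyme was tested separately: PI3Kα (p110α/p85α), β (p110β/p85α), γ (p110γ/PIK3R5), δ (p110δ/p85α) or mTOR, with L-α-phosphatidylinositol substrate. […] was measured by luciferase luminescence. Inhibition was normalized to no-compound and no-enzyme controls, and IC50 obtained from dose-response fits.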

[7] = target: T2, Phosphatidylinositol 4,5-bisphosphate 3-kinase catalytic subunit alpha isoform (Homo sapiens, UniProt P42336); assay: Inhibition of PI3Kalpha (unknown origin) assessed as reduction of ATP level after 40 mins by luciferase based luminescence assay
T2 sequence (P42336 whole entry, canonical isoform): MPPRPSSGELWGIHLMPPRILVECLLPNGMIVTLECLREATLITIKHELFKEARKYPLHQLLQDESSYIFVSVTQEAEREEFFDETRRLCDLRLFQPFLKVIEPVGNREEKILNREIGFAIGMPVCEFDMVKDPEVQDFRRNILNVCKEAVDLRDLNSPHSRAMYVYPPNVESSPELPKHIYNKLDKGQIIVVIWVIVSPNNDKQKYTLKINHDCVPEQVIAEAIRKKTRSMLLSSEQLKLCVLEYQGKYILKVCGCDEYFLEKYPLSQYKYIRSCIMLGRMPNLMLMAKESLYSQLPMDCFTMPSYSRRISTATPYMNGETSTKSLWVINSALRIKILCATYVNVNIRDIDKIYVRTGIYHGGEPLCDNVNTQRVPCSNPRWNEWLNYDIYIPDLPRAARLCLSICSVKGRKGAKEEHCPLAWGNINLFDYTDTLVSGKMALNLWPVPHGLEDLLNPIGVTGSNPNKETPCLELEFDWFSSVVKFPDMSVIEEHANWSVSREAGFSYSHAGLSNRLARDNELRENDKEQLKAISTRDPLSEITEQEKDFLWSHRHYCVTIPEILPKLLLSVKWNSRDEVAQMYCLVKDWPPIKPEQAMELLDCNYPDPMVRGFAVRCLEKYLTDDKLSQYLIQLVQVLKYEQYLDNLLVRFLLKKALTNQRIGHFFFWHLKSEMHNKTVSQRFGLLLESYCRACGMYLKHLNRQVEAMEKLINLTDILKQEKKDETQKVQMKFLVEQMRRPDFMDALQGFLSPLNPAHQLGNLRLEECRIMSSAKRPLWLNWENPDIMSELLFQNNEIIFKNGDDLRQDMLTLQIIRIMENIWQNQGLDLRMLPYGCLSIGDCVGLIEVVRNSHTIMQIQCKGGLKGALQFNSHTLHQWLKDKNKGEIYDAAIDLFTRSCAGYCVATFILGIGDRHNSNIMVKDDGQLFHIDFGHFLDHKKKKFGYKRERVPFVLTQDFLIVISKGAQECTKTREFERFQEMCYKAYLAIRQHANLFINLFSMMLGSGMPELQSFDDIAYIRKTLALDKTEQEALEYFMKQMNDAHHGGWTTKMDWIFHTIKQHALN

[8] = test system: CCRF S-180; assay: Antitumor activity against mouse S180 cells xenografted in mouse assessed as inhibition of tumor growth at 10 mg/kg, po […] for 8 days relative to control; type: functional; conditions: CCRF S-180, po, 192 h, read-out: GI; summary of the method: as §2
[9] = target: T2, Phosphatidylinositol 4,5-bisphosphate 3-kinase catalytic subunit alpha isoform; assay: Ratio of BEZ235 IC50 to compound IC50 for PI3Kalpha (unknown origin) assessed as reduction of ATP level after 40 mins by luciferase based luminescence assay
[10] = target: Serine/threonine-protein kinase mTOR (Homo sapiens, UniProt P42345); assay: Inhibition of mTOR (unknown origin) assessed as reduction of ATP level after 40 mins by luciferase based luminescence assay; summary of the method: as §3
[11] = Acute toxicity in po dosed mouse; type: organism-based; conditions: in vivo
Summary of the method: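 Mouse acute oral toxicity (20.1 ± 1.9 g) by up-and-down procedure per OECD guideline 425. Compound dissolved in NMP, diluted with PEG400 and H2O (NMP/PEG400/H2O 1:8:1 v/v), given orally. Starting dose 50 mg/kg or 100 mg/kg depending on compound, slope factor sigma 0.12. Dosing stopped per AOT425StatPgm stopping rules.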

[12] = Ratio of compound LD50 to compound B LD50 for po dosed mouse; type: ADME, organism-based; conditions: in vivo
[13] = test system: CCRF S-180; assay: Antitumor activity against mouse S180 cells xenografted in mouse assessed as inhibition of tumor growth at 5 mg/kg, po […] for 8 days relative to control; type: functional; conditions: CCRF S-180, po, 192 h, read-out: GI; summary of the method: as §2
[14] = test system: CCRF S-180; assay: Antitumor activity against mouse S180 cells xenografted in mouse assessed as inhibition of tumor growth at 30 mg/kg, po […] for 8 days relative to control; type: functional; conditions: CCRF S-180, po, 192 h, read-out: GI; summary of the method: as §2
[15] = test system: HCT-116; assay: Ratio of BEZ235 IC50 to compound IC50 for human HCT116 cells; type: functional

Row | SMILES | IC50 [1] [nM] | IC50 [2] [nM] | IC50 [3] [nM] | IC50 [4] [nM] | other results
1 | COc1ncc(-c2ccc3nc(NC(=O)NCC(=O)N4CCOCC4)nn3c2)cc1NS(=O)(=O)c1ccc(F)cc1 | 2570 | 3260 | 490 | 630 | 
2 | CNC(=O)Nc1nc2ccc(-c3cnc(OC)c(NS(=O)(=O)c4ccc(F)cc4)c3)cn2n1 | 230 | 640 | 180 | 250 | 
3 | COc1ncc(-c2ccc3nc(NC(=O)NCCN(C)C)nn3c2)cc1NS(=O)(=O)c1ccc(F)cc1 | 800 | 980 | 220 | 560 | 
4 | CCN(CC)CCNC(=O)Nc1nc2ccc(-c3cnc(OC)c(NS(=O)(=O)c4ccc(F)cc4)c3)cn2n1 | 760 | 720 | 180 | 370 | Activity [5]: Non-toxic; IC50 [6]: 12 nM; IC50 [7]: 14 nM; inhibition in vivo at 10 mg/kg [8]: 49%; Ratio IC50 [9]: 3; IC50 [10]: 123 nM; LD50 [11]: 513 mg/kg; selectivity ratio [12]: 18; inhibition in vivo at 5 mg/kg [13]: 37.3%; inhibition in vivo at 30 mg/kg [14]: 53.6%
5 | CCN(CC)CCNC(=O)Nc1nc2ccc(-c3cnc(OC)c(NS(=O)(=O)c4ccc(C)cc4)c3)cn2n1 | 730 | 670 | 170 | 410 | 
6 | Cn1c(=O)n(-c2ccc(C(C)(C)C#N)cc2)c2c3cc(-c4cnc5ccccc5c4)ccc3ncc21 [DACTOLISIB] | 280 | 770 | 290 | 260 | 
7 | COc1ncc(-c2ccc3nc(NC(=O)NCCN4CCN(C)CC4)nn3c2)cc1NS(=O)(=O)c1ccc(F)cc1 | 1050 | 760 | 260 | 500 | 
8 | CCN(CC)CCNC(=O)Nc1nc2ccc(-c3cnc(OC)c(NS(=O)(=O)c4ccc(Cl)cc4)c3)cn2n1 | 680 | 760 | 120 | 680 | 
9 | COc1ncc(-c2ccc3nc(NC(C)=O)nn3c2)cc1NS(=O)(=O)c1ccc(F)cc1 |  |  |  |  | LD50 [11]: 28 mg/kg
10 | COc1ncc(-c2ccc3nc(NC(=O)NCC(=O)N4CCCC4)nn3c2)cc1NS(=O)(=O)c1ccc(F)cc1 | 2190 | 1000 | 140 | 2130 | 
11 | COc1ncc(-c2ccc3nc(NC(=O)NCCN4CCCC4)nn3c2)cc1NS(=O)(=O)c1ccc(F)cc1 | 960 | 1120 | 230 | 380 | 
12 | COc1ncc(-c2ccc3nc(NC(=O)NCCN4CCOCC4)nn3c2)cc1NS(=O)(=O)c1ccc(F)cc1 | 420 | 560 | 130 | 210 | 
13 | COc1ncc(-c2ccc3nc(NC(=O)N(C)C)nn3c2)cc1NS(=O)(=O)c1ccc(F)cc1 | 1190 | 1780 | 760 | 1560 | 
14 | COc1ncc(-c2ccc3nc(NC(=O)NCC(=O)N4CCCCC4)nn3c2)cc1NS(=O)(=O)c1ccc(F)cc1 | 2060 | 740 | 130 | 570 | 
15 | COc1ncc(-c2ccc3nc(NC(=O)NC4CC4)nn3c2)cc1NS(=O)(=O)c1ccc(F)cc1 | 210 | 540 | 90 | 300 | IC50 [6]: 16 nM; IC50 [7]: 7 nM; Ratio IC50 [9]: 8; IC50 [10]: 275 nM; LD50 [11]: 118 mg/kg; Ratio IC50 [15]: 3; selectivity ratio [12]: 4
16 | CCCNC(=O)Nc1nc2ccc(-c3cnc(OC)c(NS(=O)(=O)c4ccc(F)cc4)c3)cn2n1 | 220 | 420 | 150 | 360 | LD50 [11]: 156 mg/kg; selectivity ratio [12]: 5
17 | COc1ncc(-c2ccc3nc(NC(=O)N4CCCC4)nn3c2)cc1NS(=O)(=O)c1ccc(F)cc1 | 3570 | 1690 | 1290 | 1660 | 
18 | COc1ncc(-c2ccc3nc(NC(=O)NCCN4CCCCC4)nn3c2)cc1NS(=O)(=O)c1ccc(F)cc1 | 610 | 1080 | 150 | 200 | 
19 | CCN(CC)CCNC(=O)Nc1nc2ccc(-c3cnc(OC)c(NS(=O)(=O)c4ccc(F)cc4F)c3)cn2n1 | 980 | 1060 | 140 | 740 | 
